According to ChEMBL document CHEMBL1127066, “Discovery and structure-activity relationship of a series of 1-carba-1-dethiacephems exhibiting activity against methicillin-resistant Staphylococcus aureus” (J Med Chem, 1993):
Converted amounts (≈) assume the structure as drawn.

How the values were obtained:
[1] = Maximum concentration determined in monkeys dosed intravenously with 30 mg/kg; assay type: ADME, organism-based; set-up: dose 30 mg/kg, route intravenous; conditions: simiiformes, in vivo, iv
Outline: (§1)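 Male rhesus monkeys (n = 4) received 30 mg/kg iv in 0.9% saline. Cephalic-vein plasma was sampled over 8 h, and 0–24 h cumulative urine was collected in metabolism cages into 0.1 M sodium citrate, pH 6.5. Antibacterial activity was quantified by agar well diffusion bioassay against plasma- or citrate-based standard curves. Half-life was 0.693/β from the terminal phase, and urinary recovery was % of administered dose.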

[2] = Maximum concentration determined in rats dosed intravenously with 20 mg/kg; assay type: ADME, organism-based; set-up: dose 20 mg/kg, route intravenous; conditions: rat, in vivo, iv
Outline: (§2)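 Male Sprague–Dawley rats (n = 4) were given 20 mg/kg iv in 0.9% saline through a jugular cannula, with serial plasma samples and cumulative urine collected over 6 h. Urine was collected into 0.1 M citrate, pH 6.5, and samples were stored at -70 °C. Drug was measured by agar well diffusion bioassay (E. coli ATCC4157 or M. luteus ATCC9241) against spiked standard curves. Half-life was 0.693/β from the terminal slope, and urinary recovery was % of dose.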

Homo sapiens [3] = species: Homo sapiens; assay: (§3) In vitro plasma protein binding was evaluated by using Human plasma at 20 ug/mL; assay type: ADME
Outline: (§4)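 Binding was measured by ultrafiltration (Centrifree micropartition) in pooled plasma (ICR mouse, Sprague–Dawley rat, rhesus monkey or human) at a drug concentration of 20 μg/mL.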

Rhesus monkey = assay: In vitro plasma protein binding was evaluated by using rhesus monkey at 20 ug/mL; assay type: ADME, Macaca mulatta; outline: as §4
Mus musculus = species: Mus musculus; assay: In vitro plasma protein binding was evaluated using ICR mouse at 20 ug/mL; assay type: ADME; outline: as §4
[4] = Percent urinary recovery (as total antibacterial activity) in monkeys dosed intravenously with 30 mg/kg; assay type: ADME, organism-based, Urine; set-up: dose 30 mg/kg, route intravenous; conditions: simiiformes, in vivo, iv; outline: as §1
Rattus norvegicus [5] = assay: Percent urinary recovery (as total antibacterial activity) in rats dosed intravenously with 20 mg/kg; assay type: ADME, organism-based, Urine; set-up: dose 20 mg/kg, route intravenous; conditions: in vivo, iv; outline: as §2
[6] = Half-life determined in monkeys dosed intravenously with 30 mg/kg; assay type: ADME, organism-based; set-up: dose 30 mg/kg, route intravenous; conditions: simiiformes, in vivo, iv; outline: as §1
[7] = Half-life determined in rats dosed intravenously with 20 mg/kg; assay type: ADME, organism-based; set-up: dose 20 mg/kg, route intravenous; conditions: rat, in vivo, iv; outline: as §2
Escherichia coli = assay: In vitro evaluation of antimicrobial activity against Escherichia coli EC14 strain; assay type: functional
Enterobacter cloacae = assay: In vitro evaluation of antimicrobial activity against Enterobacter cloacae EB5 strain; assay type: functional
Haemophilus influenzae = assay: In vitro antimicrobial activity against Haemophilus influenzae C.L. strain; assay type: functional
Klebsiella = assay: In vitro antimicrobial activity against Klebsiella X26 strain; assay type: functional
Staphylococcus aureus [8] = assay: In vitro evaluation of antimicrobial activity against 31 strains of heteroresistant Staphylococcus aureus in trypticase soy broth with 4% sodium chloride; assay type: functional
Staphylococcus aureus [9] = assay: In vitro evaluation of antimicrobial activity against heteroresistant Staphylococcus aureus ST 430 strain in trypticase soy broth; assay type: functional
Staphylococcus aureus [10] = assay: In vitro evaluation of antimicrobial activity against heteroresistant Staphylococcus aureus ST 430 strain in trypticase soy broth with 4% sodium chloride; assay type: functional
Pseudomonas aeruginosa [11] = assay: Antimicrobial activity against Pseudomonas PS18 strain; assay type: functional
Pseudomonas aeruginosa [12] = assay: In vitro antimicrobial activity against Pseudomonas X239 strain; assay type: functional
[13] = tested on: Staphylococcus epidermidis; assay: In vitro antimicrobial activity against Staphylococcus epidermidis 222 strain; assay type: functional
[14] = tested on: Staphylococcus epidermidis; assay: In vitro antimicrobial activity against Staphylococcus epidermidis 270 strain; assay type: functional
Staphylococcus aureus [15] = assay: In vitro antimicrobial activity against Staphylococcus aureus S13E strain; assay type: functional
Staphylococcus aureus [16] = assay: In vitro antimicrobial activity against Staphylococcus aureus X400 strain; assay type: functional
Streptococcus pneumoniae = assay: In vitro antimicrobial activity against Streptococcus pneumoniae PARK strain; assay type: functional
Rattus norvegicus [17] = species: Rattus norvegicus; assay: (§5) In vitro plasma protein binding was evaluated using Sprauge-Dawley rat at 20 ug/mL; assay type: ADME; outline: as §4
Staphylococcus aureus [18] = assay: In vitro antimicrobial activity against Staphylococcus aureus X1.1 strain; assay type: functional
[19] = Tested against penicillin binding protein 2a (PBP2a) enzyme.
Staphylococcus aureus [20] = assay: Minimum inhibitory concentration against heteroresistant strain of Staphylococcus aureus 430 in the absence of NaCl; assay type: functional
Staphylococcus aureus [21] = assay: Minimum inhibitory concentration against methicillin-resistant Staphylococcus aureus 430 (MRSA) in vitro using trypticase soy broth (TSB); assay type: functional
Staphylococcus aureus [22] = assay: Minimum inhibitory concentration against methicillin-resistant Staphylococcus aureus 430 (MRSA) in vitro using trypticase soy broth (TSB) with 4% NaCl; assay type: functional
Staphylococcus aureus [23] = assay: Minimum inhibitory concentration against sensitive strain of Staphylococcus aureus 446 in 4% of NaCl; assay type: functional
Staphylococcus aureus [24] = assay: Minimum inhibitory concentration against sensitive strain of Staphylococcus aureus 446 in the absence of NaCl; assay type: functional
Staphylococcus aureus [25] = assay: Minimum inhibitory concentration against homoresistant strain of Staphylococcus aureus 447 in 4% of NaCl; assay type: functional
Staphylococcus aureus [26] = assay: Minimum inhibitory concentration against homoresistant strain of Staphylococcus aureus 447 in the absence of NaCl; assay type: functional
Staphylococcus aureus [27] = assay: Minimum inhibitory concentration against heteroresistant strain of Staphylococcus aureus 430 in 4% of NaCl; assay type: functional
Homo sapiens [28] = species: Homo sapiens; assay: as §3; assay type: functional; outline: as §4
Rattus norvegicus [29] = species: Rattus norvegicus; assay: as §5; assay type: functional; outline: as §4

Row | Structure (SMILES) | Bound (Homo sapiens [3]) | Bound (Mus musculus) | MIC (Escherichia coli) | MIC (Enterobacter cloacae) | MIC (Haemophilus influenzae) | MIC (Klebsiella) | MIC (Pseudomonas aeruginosa [11]) | MIC (Pseudomonas aeruginosa [12]) | MIC [13] | MIC [14] | MIC (Staphylococcus aureus [15]) | MIC (Staphylococcus aureus [16]) | MIC (Streptococcus pneumoniae) | Bound (Rattus norvegicus [17]) | MIC (Staphylococcus aureus [18]) | IC50 [19] | MIC (Staphylococcus aureus [20]) | MIC (Staphylococcus aureus [21]) | MIC (Staphylococcus aureus [22]) | MIC (Staphylococcus aureus [23]) | also measured
1 | Nc1nc(/C(=N\OCCF)C(=O)N[C@@H]2C(=O)N3C(C(=O)[O-])=C(Sc4nc5cnccc5s4)CC[C@H]23)cs1.[Na+] | 96.6% | 88.5% | 0.06 µg/mL | 1 µg/mL | 0.03 µg/mL | 0.03 µg/mL | 32 µg/mL | 32 µg/mL | 0.5 µg/mL | 2 µg/mL | 0.5 µg/mL | 4 µg/mL | < 0.008 µg/mL | 95% | 0.125 µg/mL |  |  |  |  |  | Cmax [1]: 343 µg/mL; Cmax [2]: 56.7 µg/mL; Bound (Rhesus monkey): 98.5%; Recovery [4]: 46.8%; Recovery (Rattus norvegicus [5]): 37.2%; half-life [6]: 58.4 min; half-life [7]: 35.1 min; MIC (Staphylococcus aureus [8]): 2.6 µg/mL; MIC (Staphylococcus aureus [9]): 0.5 µg/mL; MIC (Staphylococcus aureus [10]): 1 µg/mL
2 | Nc1nc(/C(=N\OCCF)C(=O)N[C@@H]2C(=O)N3C(C(=O)[O-])=C(Sc4nc5ccc([N+](=O)[O-])cc5s4)CC[C@H]23)cs1.[Na+] | > 99.2% | 96.9% | 0.25 µg/mL | 1 µg/mL | 0.03 µg/mL | 0.06 µg/mL | 64 µg/mL | > 128 µg/mL | 0.5 µg/mL | 0.5 µg/mL | 2 µg/mL | 2 µg/mL | < 0.008 µg/mL | 98.3% | 0.06 µg/mL | 0.85 µg/mL | 1 µg/mL | 0.5 µg/mL | 1 µg/mL | 0.25 µg/mL | MIC (Staphylococcus aureus [24]): 0.25 µg/mL; MIC (Staphylococcus aureus [25]): 1.9 µg/mL; MIC (Staphylococcus aureus [26]): 1.9 µg/mL; MIC (Staphylococcus aureus [27]): 1 µg/mL
3 | Nc1nc(/C(=N\OCCF)C(=O)N[C@@H]2C(=O)N3C(C(=O)[O-])=C(Sc4nncs4)CC[C@H]23)cs1.[Na+] | 36% | 36.2% | 0.03 µg/mL | 0.5 µg/mL | 0.015 µg/mL | 0.015 µg/mL | 32 µg/mL | > 128 µg/mL | 0.5 µg/mL | 0.06 µg/mL | 16 µg/mL | 64 µg/mL | < 0.008 µg/mL | 63.1% | 0.125 µg/mL |  |  |  |  |  | Bound (Rhesus monkey): 49.1%
4 | CO/N=C(\C(=O)N[C@@H]1C(=O)N2C(C(=O)O)=C(CSc3nc(=O)c(O)nn3C)CS[C@H]12)c1csc(N)n1 [CEFTRIAXONE] |  |  |  |  |  |  |  |  |  |  |  |  |  |  |  |  |  |  |  |  | Bound (Homo sapiens [28]): 94%; Bound (Rattus norvegicus [29]): 88.5%
5 | COc1cccc(OC)c1C(=O)N[C@@H]1C(=O)N2[C@@H]1SC(C)(C)[C@@H]2C(=O)O [METHICILLIN] |  |  | > 128 µg/mL | > 128 µg/mL | 4 µg/mL (≈ 10.5 µM) | 32 µg/mL (≈ 84.1 µM) | > 128 µg/mL | > 128 µg/mL | 4 µg/mL (≈ 10.5 µM) | 4 µg/mL (≈ 10.5 µM) | 8 µg/mL (≈ 21 µM) | 64 µg/mL (≈ 168 µM) | 0.5 µg/mL (≈ 1.31 µM) |  | 2 µg/mL (≈ 5.26 µM) | 456 µg/mL (≈ 1200 µM) | 8 µg/mL (≈ 21 µM) | 8 µg/mL (≈ 21 µM) | 256 µg/mL (≈ 673 µM) | 1 µg/mL (≈ 2.63 µM) | MIC (Staphylococcus aureus [24]): 1 µg/mL (≈ 2.63 µM); MIC (Staphylococcus aureus [25]): > 512 µg/mL; MIC (Staphylococcus aureus [26]): > 512 µg/mL; MIC (Staphylococcus aureus [27]): 256 µg/mL (≈ 673 µM)
6 | CCOc1ccc2ccccc2c1C(=O)N[C@@H]1C(=O)N2[C@@H]1SC(C)(C)[C@@H]2C(=O)O [NAFCILLIN] |  |  |  |  |  |  |  |  |  |  |  |  |  |  |  | 200 µg/mL (≈ 483 µM) | 1 µg/mL (≈ 2.41 µM) | 0.25 µg/mL (≈ 0.603 µM) | 32 µg/mL (≈ 77.2 µM) | 0.25 µg/mL (≈ 0.603 µM) | MIC (Staphylococcus aureus [24]): 0.25 µg/mL (≈ 0.603 µM); MIC (Staphylococcus aureus [25]): 128 µg/mL (≈ 309 µM); MIC (Staphylococcus aureus [26]): 128 µg/mL (≈ 309 µM); MIC (Staphylococcus aureus [27]): 64 µg/mL (≈ 154 µM)
